Reference: ChEMBL document CHEMBL4765342, “Substituted benzothiophene and benzofuran derivatives as a novel class of bone morphogenetic Protein-2 upregulators: Synthesis, anti-osteoporosis efficacies in ovariectomized rats and a zebrafish model, and ADME properties” (Eur J Med Chem, 2020)
Activity calls are given as the source filed them. The rule behind the calls is not given here.

Columns and labels:
[1] = target: Runt-related transcription factor 2 (Mus musculus) (UniProt Q08775); test: Upregulation of Runx2 transcriptional activity in mouse MC3T3-E1 cells transfected with p6OSE2-luc at 10 uM incubated for 48 hrs by firefly luciferase reporter gene assay relative to control; format: cell-based; details: filed as activator
Outline: (§1)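 MC3T3-E1 cells reverse-transfected in suspension with p6OSE2-luc (Runx2-responsive reporter), 100 ng DNA per well, 10^5 cells/ml in α-MEM with 10% FBS, 37 °C in CO2. After 24 h the medium was replaced with complete medium containing compound, with lovastatin as positive control. Firefly luciferase read after a further 48 h as relative luminescence units. Significance by Dunnett's test.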

MC3T3-E1 = test: Cytotoxicity against mouse MC3T3-E1 cells at 100 uM; format: cell-based; details: mc3t3-e1, 100 µM
Rattus norvegicus [2] = test: Antiosteoporotic activity in Sprague-Dawley rat model of OVX-induced bone loss assessed as narrowed gap between trabeculae at 5 mg/kg, ig administered for 3 months with 1 day break after 6 consecutive days administration; format: functional, organism-based
Outline: (§2)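 Female SD rats given bilateral ovariectomy (sham: fat tissue removed instead), adapted 1 week beforehand; dosing began on postoperative day 10, n = 10 per group. Test drugs as 3 mg/mL suspension by gavage; raloxifene hydrochloride at 0.5 mg/mL. Controls got water. Tetracycline 30 mg/kg ip 16 and 3 days before euthanasia. Tibia stained sections give trabecular morphology and TBV%. BMD of L4-6 measured by densitometry under pentobarbital 45 mg/kg anaesthesia. Reported as mean ± SD.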

Rattus norvegicus [3] = test: Antiosteoporotic activity in Sprague-Dawley rat model of OVX-induced bone loss assessed as increase in thickness of trabeculae at 5 mg/kg, ig administered for 3 months with 1 day break after 6 consecutive days administration; format: functional, organism-based; outline: as §2
Rattus norvegicus [4] = test: Antiosteoporotic activity in Sprague-Dawley rat model of OVX-induced bone loss assessed as increase in trabecular bone volume at 5 mg/kg, ig administered for 3 months with 1 day break after 6 consecutive days administration; format: functional, organism-based; outline: as §2
Rattus norvegicus [5] = test: Antiosteoporotic activity in Sprague-Dawley rat model of OVX-induced bone loss assessed as increase in number of trabeculae at 5 mg/kg, ig administered for 3 months with 1 day break after 6 consecutive days administration; format: functional, organism-based; outline: as §2
Rattus norvegicus [6] = test: Antiosteoporotic activity in Sprague-Dawley rat model of OVX-induced bone loss assessed as increase in trabecular bone mineral density at 5 mg/kg, ig administered for 3 months with 1 day break after 6 consecutive days administration; format: functional, organism-based; outline: as §2
[7] = Permeability across apical to basolateral side in human Caco-2 cells assessed as […] yellow leakage at 10 uM incubated for 2 hrs LC-MS/MS analysis; format: ADME, cell-based; details: caco-2, 2 h
Outline: (§3)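 Caco-2 monolayers, apical to basolateral direction. Plates preincubated 30 min at 37 °C, then exposed to 10 µM compound for 2 h at 37 °C without shaking. Donor and receiver samples were quenched, centrifuged and measured by LC/MS/MS, in duplicate. Papp calculated from receiver concentration, area and time. Monolayer integrity checked by TEER and by Lucifer yellow leakage (30 min, 37 °C, ex 485/em 530 nm).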

[8] = Solubility in PBS buffer at pH 7.4 assessed as precipitation of compound at 10000 nM; format: physicochemical; details: pH 7.4, 10 µM
[9] = Toxicity in BALB/c mouse assessed as effect on behavioral change at 50 to 100 mg/kg, ig administered for 14 days; format: organism-based; details: in vivo, po, 336 h, dose 50-100 mg/kg, time 14 day
Outline: (§4)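 BALB/c mice, 10 per group, gavaged daily for 14 days at 50 or 100 mg/kg; blank control group included. Hair, behaviour and neurological signs (fremitus, convulsion, spasm, gait disturbance) were observed. At day 14, mice were weighed and given routine blood tests and serum biochemistry (ALT, AST, urea, creatinine; n = 10). Liver and kidney were examined on paraffin-embedded histology sections.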

[10] = Solubility in PBS buffer at pH 7.4 assessed as precipitation of compound at 625 nM; format: physicochemical; details: pH 7.4, 0.625 µM
[11] = Toxicity in BALB/c mouse assessed as hepatocyte necrotic foci at 50 to 100 mg/kg, ig administered for 14 days; format: organism-based; details: in vivo, po, 336 h, dose 50-100 mg/kg, time 14 day; outline: as §4
[12] = Renal toxicity in BALB/c mouse assessed as effect on serum creatinine level at 50 to 100 mg/kg, ig administered for 14 days; format: organism-based; details: in vivo, po, 336 h, dose 50-100 mg/kg, time 14 day; outline: as §4
[13] = Hepatotoxicity in BALB/c mouse assessed as effect on serum ALT level at 50 to 100 mg/kg, ig administered for 14 days; format: toxicity, organism-based; details: in vivo, po, 336 h, dose 50-100 mg/kg, time 14 day; outline: as §4
[14] = Solubility in PBS buffer at pH 7.4 assessed as precipitation of compound at 312.5 nM; format: physicochemical; details: pH 7.4, 0.3125 µM
[15] = Renal toxicity in BALB/c mouse assessed as effect on serum urea level at 50 to 100 mg/kg, ig administered for 14 days; format: organism-based; details: in vivo, po, 336 h, dose 50-100 mg/kg, time 14 day; outline: as §4
[16] = Toxicity in BALB/c mouse assessed as muscle spasm at 50 to 100 mg/kg, ig administered for 14 days; format: organism-based; details: in vivo, po, 336 h, dose 50-100 mg/kg, time 14 day; outline: as §4
Rattus norvegicus [17] = test: Antiosteoporotic activity in Sprague-Dawley rat model of OVX-induced bone loss assessed as increase in number of trabeculae at 30 mg/kg, ig administered for 3 months with 1 day break after 6 consecutive days administration; format: functional, organism-based; outline: as §2
[18] = Toxicity in BALB/c mouse assessed as inflammatory infiltration in liver at 50 to 100 mg/kg, ig administered for 14 days; format: organism-based; details: in vivo, po, 336 h, dose 50-100 mg/kg, time 14 day; outline: as §4
[19] = Permeability across apical to basolateral side in human Caco-2 cells assessed as transepithelial electrical resistance at 10 uM incubated for 2 hrs LC-MS/MS analysis; format: ADME, cell-based; details: caco-2, 2 h; outline: as §3
[20] = Toxicity in BALB/c mouse assessed as gait disturbance at 50 to 100 mg/kg, ig administered for 14 days; format: organism-based; details: in vivo, po, 336 h, dose 50-100 mg/kg, time 14 day; outline: as §4
[21] = Hepatotoxicity in BALB/c mouse assessed as effect on serum AST level at 50 to 100 mg/kg, ig administered for 14 days; format: toxicity, organism-based; details: in vivo, po, 336 h, dose 50-100 mg/kg, time 14 day; outline: as §4
[22] = Toxicity in BALB/c mouse assessed as necrosis in renal tubular epithelial cells at 50 to 100 mg/kg, ig administered for 14 days; format: organism-based; details: in vivo, po, 336 h, dose 50-100 mg/kg, time 14 day
Outline: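 BALB/c mice, 10 per group: untreated blank group plus low (50 mg/kg) and high (100 mg/kg) dose groups, intragastric once daily for 14 days. Hair, behaviour and neurological signs monitored throughout. At day 14 mice were weighed and dissected. Kidney and liver tissue was fixed in 3 mm pieces, dehydrated through graded alcohol, cleared in xylene, embedded in paraffin, sectioned and examined histopathologically.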

[23] = Solubility in PBS buffer at pH 7.4 assessed as precipitation of compound at 2500 nM; format: physicochemical; details: pH 7.4, 2.5 µM
Rattus norvegicus [24] = test: Antiosteoporotic activity in Sprague-Dawley rat model of OVX-induced bone loss assessed as narrowed gap between trabeculae at 30 mg/kg, ig administered for 3 months with 1 day break after 6 consecutive days administration; format: functional, organism-based; outline: as §2
[25] = Toxicity in BALB/c mouse assessed as convulsion at 50 to 100 mg/kg, ig administered for 14 days; format: organism-based; details: in vivo, po, 336 h, dose 50-100 mg/kg, time 14 day; outline: as §4
[26] = Solubility in PBS buffer at pH 7.4 assessed as precipitation of compound at 5000 nM; format: physicochemical; details: pH 7.4, 5 µM
Rattus norvegicus [27] = test: Antiosteoporotic activity in Sprague-Dawley rat model of OVX-induced bone loss assessed as increase in thickness of trabeculae at 30 mg/kg, ig administered for 3 months with 1 day break after 6 consecutive days administration; format: functional, organism-based; outline: as §2
[28] = Toxicity in BALB/c mouse assessed as effect on liver megakaryocyte at 50 to 100 mg/kg, ig administered for 14 days; format: organism-based; details: in vivo, po, 336 h, dose 50-100 mg/kg, time 14 day; outline: as §4
Rattus norvegicus [29] = test: Antiosteoporotic activity in Sprague-Dawley rat model of OVX-induced bone loss assessed as increase in trabecular bone volume at 30 mg/kg, ig administered for 3 months with 1 day break after 6 consecutive days administration; format: functional, organism-based; outline: as §2
Rattus norvegicus [30] = test: Antiosteoporotic activity in Sprague-Dawley rat model of OVX-induced bone loss assessed as increase in trabecular bone mineral density at 30 mg/kg, ig administered for 3 months with 1 day break after 6 consecutive days administration; format: functional, organism-based; outline: as §2
[31] = Toxicity in BALB/c mouse assessed as effect on body weight at 50 to 100 mg/kg, ig administered for 14 days; format: organism-based; details: in vivo, po, 336 h, dose 50-100 mg/kg, time 14 day; outline: as §4
[32] = Apparent permeability across apical to basolateral side in human Caco-2 cells at 10 uM incubated for 2 hrs LC-MS/MS analysis; format: ADME, cell-based; details: Caco-2; outline: as §3
[33] = Solubility in PBS buffer at pH 7.4 assessed as precipitation of compound at 156.25 nM; format: physicochemical; details: pH 7.4, 0.15625 µM
[34] = Toxicity in BALB/c mouse assessed as fremitus at 50 to 100 mg/kg, ig administered for 14 days; format: organism-based; details: in vivo, po, 336 h, dose 50-100 mg/kg, time 14 day; outline: as §4
[35] = Toxicity in BALB/c mouse assessed as hepatocyte nucleus mitosis at 50 to 100 mg/kg, ig administered for 14 days; format: organism-based; details: in vivo, po, 336 h, dose 50-100 mg/kg, time 14 day; outline: as §4
[36] = Toxicity in BALB/c mouse assessed as effect on hair at 50 to 100 mg/kg, ig administered for 14 days; format: organism-based; details: in vivo, po, 336 h, dose 50-100 mg/kg, time 14 day; outline: as §4
Danio rerio [37] = organism: Danio rerio; test: Antiosteoporotic activity in Zebra fish model of dexamethasone-induced bone loss assessed as increase in BMP-2 expression at 1 uM incubated for 24 hrs in presence of dexamethasone by Western blot analysis; format: functional, organism-based
Outline: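 Protein extracts were prepared from untreated, dexamethasone-treated and drug-treated (1 µM, 24 h) zebrafish, and BMP-2 protein was then assessed.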

Danio rerio [38] = organism: Danio rerio; test: Antiosteoporotic activity in Zebra fish model of dexamethasone-induced bone loss assessed as increase in bone mineralization at 1 to 25 uM 6hpf embryo treated for 72 hrs with dexamethasone followed by incubation with drug and measured after 6 days post-fertilization by alizarin dye based imaging analysis; format: functional, organism-based; details: dose 1-25 µM, time 3.0 day
Outline: (§5)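 AB-line zebrafish embryos at 6 hpf held in dexamethasone solution for 72 h, then exposed to drug, and cultured to 6 dpf. Larvae stained with alizarin red, rehydrated, decolorised and photographed. Stained area and integrated optical density were summed over the left-flank branchial bones: cleithrum, compass, opercle and branchiostegal rays. Values expressed relative to untreated controls set at 1.00.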

[39] = target: Runt-related transcription factor 2 (Mus musculus) (UniProt Q08775); test: Upregulation of Runx2 transcriptional activity in mouse MC3T3-E1 cells transfected with p6OSE2-luc at 100 uM incubated for 48 hrs by firefly luciferase reporter gene assay relative to control; format: cell-based; details: filed as activator; outline: as §1
Danio rerio [40] = organism: Danio rerio; test: Antiosteoporotic activity in Zebra fish model of dexamethasone-induced bone loss assessed as increase in bone mineralization by measuring increase in integrated optical density 6hpf embryo treated for 72 hrs with dexamethasone followed by incubation with drug and measured after 6 days post-fertilization by alizarin dye based imaging analysis; format: functional, organism-based; details: dose 1-25 µM, time 3.0 day; outline: as §5

Runt-related transcription factor 2 (Mus musculus), sequence (Q08775 whole entry): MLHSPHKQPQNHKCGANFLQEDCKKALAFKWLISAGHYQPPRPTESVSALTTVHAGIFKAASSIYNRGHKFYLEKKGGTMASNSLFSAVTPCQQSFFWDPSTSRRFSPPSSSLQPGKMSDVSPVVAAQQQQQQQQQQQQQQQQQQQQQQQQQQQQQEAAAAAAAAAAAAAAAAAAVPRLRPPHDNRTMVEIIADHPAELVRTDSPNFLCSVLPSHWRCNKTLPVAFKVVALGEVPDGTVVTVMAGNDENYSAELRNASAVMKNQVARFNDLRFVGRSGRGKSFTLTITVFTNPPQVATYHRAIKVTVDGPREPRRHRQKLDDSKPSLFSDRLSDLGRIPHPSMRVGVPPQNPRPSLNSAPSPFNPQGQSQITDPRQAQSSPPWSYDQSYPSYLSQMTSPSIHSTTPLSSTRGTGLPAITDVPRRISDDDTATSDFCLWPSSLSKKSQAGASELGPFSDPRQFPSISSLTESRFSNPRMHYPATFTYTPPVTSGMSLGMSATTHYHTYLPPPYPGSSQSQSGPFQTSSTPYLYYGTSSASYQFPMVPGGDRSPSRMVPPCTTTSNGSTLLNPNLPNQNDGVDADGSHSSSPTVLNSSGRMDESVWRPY

CC[C@H](C)C(=O)O[C@H]1C[C@@H](C)C=C2C=C[C@H](C)[C@H](CC[C@@H]3C[C@@H](O)CC(=O)O3)[C@H]21 [LOVASTATIN]
Activity [1]: 256%
Activity (MC3T3-E1): Toxic

O=C(c1ccc(OCCN2CCCCC2)cc1)c1c(-c2ccc(O)cc2)sc2cc(O)ccc12
Activity (Rattus norvegicus [2]): Active
Activity (Rattus norvegicus [3]): Active
Activity (Rattus norvegicus [4]): Active
Activity (Rattus norvegicus [5]): Active
Activity (Rattus norvegicus [6]): Active

CCOC(=O)c1cc2ccc(OC)cc2o1
Activity [7]: 0.152%
solubility [8]: Insoluble
Activity [9]: Non-Toxic
solubility [10]: Soluble
Activity [11]: Toxic
Activity [12]: Non-Toxic
Activity [13]: Non-Toxic
solubility [14]: Soluble
Activity [15]: Non-Toxic
Activity [16]: Non-Toxic
Activity (Rattus norvegicus [17]): Active
Activity [18]: Toxic
Activity [19]: 373 Ω·cm²
Activity [20]: Non-Toxic
Activity [21]: Non-Toxic
Activity [22]: Toxic
solubility [23]: Insoluble
Activity (Rattus norvegicus [24]): Active
Activity [25]: Non-Toxic
solubility [26]: Insoluble
Activity (Rattus norvegicus [27]): Active
Activity [28]: Toxic
Activity (Rattus norvegicus [29]): Active
Activity (Rattus norvegicus [30]): Active
Activity [31]: Non-Toxic
Papp A→B at 2 h, 10 µM [32]: < 0.00247 ×10⁻⁶ cm/s
solubility [33]: Soluble
Activity [34]: Non-Toxic
Activity [35]: Toxic
Activity [36]: Non-Toxic

COc1ccc2cc(C(=O)NCCN(C)C)oc2c1
Activity (Danio rerio [37]): Active
Activity (Danio rerio [38]): Active
Activity (Rattus norvegicus [17]): Active
Activity (Rattus norvegicus [24]): Active
Activity (Rattus norvegicus [27]): Active
Activity [39]: 267%
Activity (Rattus norvegicus [29]): Active
Activity (Rattus norvegicus [30]): Active
Activity (Danio rerio [40]): Dose-dependent effect
